Data published in ChEMBL document CHEMBL4513216, “Probing the Open Global Health Chemical Diversity Library for Multistage-Active Starting Points for Next-Generation Antimalarials” (ACS Infect Dis, 2020).

Assay: Toxicity liver stage against HepG2, at 10uM
Type: cell-based
Parameters: test concentration 10 uM, cell line HepG2-A16-CD81EGFP
Settings: human, HepG2-A16-CD81EGFP cells; read-out: INHIBITION
In short: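 Uninfected HepG2-A16-CD81EGFP cells, 3 × 10^3 per well, 1536-well, plated on prespotted compound at 10 μM final, parasite-free screening media added to match infected plates; puromycin 10 μM positive, DMSO 0.5% negative; run in parallel with 48 h PbLuc assay at 37 °C, 5% CO2; viability by CellTiter-Glo luminescence, normalized to controls.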
`CC1CCN(Cc2cc(=O)[nH]c(=O)[nH]2)CC1` showed a cytotoxicity at 10 µM of 9.95%.
Work on `O=C1N[C@@H]2CCN(C(=O)C3CCC3)[C@@H]2C(=O)N1c1ccc(F)cc1` yielded a cytotoxicity at 10 µM of -6.43%.
`O=C(c1cc(CC2(NCC3CCCCC3)COC2)no1)N1CCCCC1` gave a cytotoxicity at 10 µM of 5.35%.
`COCC(=O)N[C@H](C)c1onc(-c2ccc(OC)cc2)c1C(=O)O` showed a cytotoxicity at 10 µM of 4.82%.
`COCCNc1ccc(-c2noc([C@@H]3CCCN3)n2)cn1` gave a cytotoxicity at 10 µM of -1.57%.
With `CO[C@H]1COCCN(C(=O)c2cc(C)oc2C(F)(F)F)C1` the cytotoxicity at 10 µM was -12.1%.
`CN1C[C@H](O)C[C@H]1c1nc(-c2ccc(OC(F)(F)F)cc2)no1` showed a cytotoxicity at 10 µM of -12.2%.
Work on `CCc1cc(=O)[nH]c2nnc(SCC(=O)NC(C)C)n12` yielded a cytotoxicity at 10 µM of -6.93%.
With `O=C(c1ccc(Cl)cc1)N1CCc2nc(C(=O)N3CCCC3)sc2CC1` the cytotoxicity at 10 µM was 8.04%.
Molecule `O=c1[nH]nc(-c2cccs2)c2sc(N3CCOCC3)nc12` has a cytotoxicity at 10 µM of 9.28%.
With `CN(C(=O)Cn1nc(-c2ccc(Br)cc2)ccc1=O)C1CCS(=O)(=O)C1` (configuration not stated) the cytotoxicity at 10 µM was 4.38%.
Work on `CC(=O)c1nn(-c2ccccc2Cl)c(C)c1C(C)=O` yielded a cytotoxicity at 10 µM of 6.33%.
For `O=C(Cn1nc2c(cc1=O)CCCC2)NC(Cc1ccccc1)C(=O)O` (configuration not stated), the cytotoxicity at 10 µM was 2.24%.
For `CN(C)c1nccc(C2CCCCN2Cc2cnn3cccnc23)n1` (configuration not stated), the cytotoxicity at 10 µM was 10.5%.
For `COc1cccc(CN2CCCC2c2cncc(Nc3nncs3)n2)c1` (configuration not stated), the cytotoxicity at 10 µM was 4.73%.
Molecule `CCN1CCCC1CNCc1cc2cc(C)c(C)cc2[nH]c1=O` (configuration not stated) has a cytotoxicity at 10 µM of -6.69%.
`O=C(NCCc1ccc(F)cc1)C1CN(C(=O)Cn2cncn2)C1` gave a cytotoxicity at 10 µM of 3.54%.
`COC(=O)Cc1cn2cc(C(F)(F)F)ccc2n1` showed a cytotoxicity at 10 µM of 9.21%.
With `Cc1cc(CN(C)Cc2ncc(C(C)(C)C)o2)no1` the cytotoxicity at 10 µM was 2.58%.
Molecule `CN1CCOC(C(=O)Nc2nc(-c3ccc(Cl)cc3)n[nH]2)C1` (configuration not stated) has a cytotoxicity at 10 µM of -4.34%.
For `Cc1oc(C)c(C(=O)NS(=O)(=O)c2ccc3c(c2)OCCCO3)c1C`, the cytotoxicity at 10 µM was 6.08%.
Molecule `Cc1ccc(CNC(=O)NCC(=O)NC(C)(C)C)c(N2CCCC2)c1` has a cytotoxicity at 10 µM of 5.68%.
Work on `CCS(=O)(=O)CC(C)N(C)C(=O)COc1ccccc1C#N` (configuration not stated) yielded a cytotoxicity at 10 µM of -3.51%.
Work on `Cc1ccc(C(=O)N(Cc2cccc(F)c2)C2CC2)c(=O)[nH]1` yielded a cytotoxicity at 10 µM of -4.86%.
In the case of `COc1c(F)cc(NC(=O)NCc2nncn2C2CC2)cc1F`, the cytotoxicity at 10 µM is reported as -4.7%.
Work on `Cc1noc(C)c1CNC(=O)N1CCCC(C)CC1` (configuration not stated) yielded a cytotoxicity at 10 µM of -7.31%.
Work on `COC(=O)c1ccc(CNC(C)(C)c2ccccc2OC)o1` yielded a cytotoxicity at 10 µM of -0.651%.
Work on `CC(=O)N(Cc1ccoc1)C1CCCCC1` yielded a cytotoxicity at 10 µM of -2.86%.
`CC(C)Oc1ccc(C(O)CNCc2ccccc2C(F)(F)F)cc1` (configuration not stated) showed a cytotoxicity at 10 µM of -1.71%.
Molecule `CSc1nsc(NC(=O)N(C)Cc2ccc3c(c2)OCO3)n1` has a cytotoxicity at 10 µM of -10.4%.
Molecule `FC(F)Oc1ccc(NCc2nc(C3CC3)no2)c(OC(F)F)c1` has a cytotoxicity at 10 µM of 4.19%.
Work on `CCOc1ccc(CN2C(=O)CC(C)(C)C2=O)nc1` yielded a cytotoxicity at 10 µM of -11.9%.
With `CC(C)(C)NC(=O)C1CSCN1C(=O)CCc1ccco1` (configuration not stated) the cytotoxicity at 10 µM was -6.77%.
Molecule `CN1CCN(c2ncccc2CNc2ncccc2C#N)CC1` has a cytotoxicity at 10 µM of 15.4%.
`Cc1cnn(C2CN(CC(O)c3ccc(F)cc3)C2)c1` (configuration not stated) showed a cytotoxicity at 10 µM of 11.9%.
`CC(O)CC(C)(C)CNC(=O)NCc1cccc(-n2ccnc2)c1` (configuration not stated) showed a cytotoxicity at 10 µM of -3.34%.
`CN(C)C1CCN(C(=O)NCc2ccccc2Cn2cncn2)CC1` showed a cytotoxicity at 10 µM of -8.15%.
Molecule `CC(C)Cc1noc(CN2CCN(C(=O)c3cccc(F)c3)CC2)n1` has a cytotoxicity at 10 µM of -5.7%.
`COc1ccc(CNCCc2cc(F)cc3c2OCOC3)cc1O` gave a cytotoxicity at 10 µM of -9.26%.
In the case of `CCn1nnc2c1C(COC)CN(Cc1ccco1)C2` (configuration not stated), the cytotoxicity at 10 µM is reported as 0.73%.
`Cc1cnc(C)c(N2CCC3(CCCN(C4CCOCC4)C3=O)C2)n1` (configuration not stated) showed a cytotoxicity at 10 µM of -124%.
Molecule `Cc1cc(N2CCC3(CCC(=O)N(CC4CC4)C3)CC2)ncn1` has a cytotoxicity at 10 µM of -7.8%.
In the case of `CCCn1cc(C(=O)N2CCCC(c3nccn3CCOC)C2)c(C)n1` (configuration not stated), the cytotoxicity at 10 µM is reported as 0.00455%.
In the case of `Cc1ncsc1CCC(=O)NCc1cc2n(n1)CCNC2`, the cytotoxicity at 10 µM is reported as -3.78%.
Work on `COc1ccc(-c2ncc(-c3nccn3CCN(C)C)cn2)cc1` yielded a cytotoxicity at 10 µM of 1.44%.
Molecule `COC[C@@H]1CCCN1C(=O)c1cc(-c2ccc(OC)cc2)n[nH]1` has a cytotoxicity at 10 µM of 13.2%.
`O=C(c1cnc(O)cn1)N1CCC(CN2CCOCC2)CC1` gave a cytotoxicity at 10 µM of 9.49%.
`COc1cccc(-c2cccc(-c3ccn(CC4COCCO4)n3)c2)n1` (configuration not stated) showed a cytotoxicity at 10 µM of -3.81%.
`O=C(c1ccc(C2CCCN2C(=O)c2cscn2)s1)N1CCSCC1` (configuration not stated) gave a cytotoxicity at 10 µM of -4.31%.
`CN(Cc1cc2n(n1)CCCNC2)Cc1cc(-c2ccncc2)no1` showed a cytotoxicity at 10 µM of 3.67%.
`CNC(=O)CNC(=O)CC1C(=O)NCCN1Cc1ccccc1C` (configuration not stated) gave a cytotoxicity at 10 µM of -2.88%.
Work on `COc1ccc(-c2nc(CN(C)Cc3nncn3C)c(C)o2)c(C)c1C` yielded a cytotoxicity at 10 µM of -8.87%.
`CC(C)CN1CCN(Cc2nc3ccccc3[nH]2)[C@H]2CS(=O)(=O)C[C@H]21` gave a cytotoxicity at 10 µM of 14.4%.
`COC(=O)c1ccc2ccn(CC3CCCO3)c(=O)c2c1` (configuration not stated) showed a cytotoxicity at 10 µM of -15.8%.
In the case of `COC1CCCN(C(=O)Nc2nc(C)n(C)n2)C1` (configuration not stated), the cytotoxicity at 10 µM is reported as 16.3%.
Molecule `CCc1noc(-c2cccc(C(=O)O)c2)n1` has a cytotoxicity at 10 µM of -8.24%.
For `COc1c(C)cnc(CN2CCC(N(C)C(=O)C(C)OC)CC2)c1C` (configuration not stated), the cytotoxicity at 10 µM was -11.3%.
`Cc1[nH]ncc1CCCNC(=O)N1CCCC(c2nncn2C)C1` (configuration not stated) gave a cytotoxicity at 10 µM of -7.58%.
`CC(NC(=O)CSCC#N)c1cccc(Cl)c1` (configuration not stated) gave a cytotoxicity at 10 µM of -3.06%.
For `CCN1CCN(C(=O)NCc2cc[nH]n2)CC1`, the cytotoxicity at 10 µM was -12.7%.
In the case of `Cc1nc(C)c(C(=O)NCCNC(=O)Cc2ccc(F)cc2)s1`, the cytotoxicity at 10 µM is reported as -5.68%.
Work on `CC(C)n1cc(CN2CCCN(C(=O)C3CCOC3)CC2)cn1` (configuration not stated) yielded a cytotoxicity at 10 µM of -8.45%.
For `N#Cc1ccccc1N1CCCN(C(=O)CCc2cccs2)CC1`, the cytotoxicity at 10 µM was -1.27%.
For `Cc1nc(C(C)C)sc1C(=O)NCCNc1ncccc1C#N`, the cytotoxicity at 10 µM was -2.55%.
Work on `CCn1nc2c(cc1=O)CN(CC(=O)Nc1nnc(C)s1)CC2` yielded a cytotoxicity at 10 µM of -18.2%.
In the case of `COc1ccc(C(C)NC(=O)Cn2ccc(=O)n(C)c2=O)cc1F` (configuration not stated), the cytotoxicity at 10 µM is reported as -3.17%.
With `c1cnnc(N2CCCC2CNCc2noc(C3CC3)n2)c1` (configuration not stated) the cytotoxicity at 10 µM was -7.45%.
Molecule `Cc1nn(C)c(N2CCOCC2)c1CNCc1ccoc1C` has a cytotoxicity at 10 µM of -8.76%.
For `CCn1cc(NC(=O)NCC(O)c2ccccc2)cn1` (configuration not stated), the cytotoxicity at 10 µM was -1.14%.
Molecule `CCOC(=O)CSc1nnc([C@@H](N)C(C)CC)o1` (some centres not stated) has a cytotoxicity at 10 µM of 2%.
With `CN(C(=O)c1ncn2c1CN(C)S(=O)(=O)c1ccccc1-2)C1CC1` the cytotoxicity at 10 µM was -131%.
In the case of `CNC(=O)[C@H]1C[C@@H]2CCN(Cc3ccncc3)C[C@H]2O1`, the cytotoxicity at 10 µM is reported as 10.3%.
With `O=C(NCc1ccco1)[C@H]1CC[C@@H]2[C@@H](CCN2Cc2nccs2)O1` the cytotoxicity at 10 µM was 2.67%.
`O=C1N(c2cccnc2)CCC12CCCN(Cc1ccoc1)C2` (configuration not stated) gave a cytotoxicity at 10 µM of -1.6%.
Work on `CCN(CC)CC1CN(Cc2ccc(C)s2)Cc2nccn2C1` (configuration not stated) yielded a cytotoxicity at 10 µM of 2.32%.
Work on `O=C(NCc1cnc2n1CCN(CC1CC1)C2)C1CC1` yielded a cytotoxicity at 10 µM of 5.06%.
Work on `CCCC(=O)N1C[C@@H]2CCN(c3cnccn3)C[C@@H]2C1` yielded a cytotoxicity at 10 µM of -1.48%.
With `Cc1cnc(N2CCOC3(CCCN(CC(=O)N(C)C)C3)C2)nc1` (configuration not stated) the cytotoxicity at 10 µM was 8.67%.
In the case of `Cc1cc(CN2C[C@@H]3CN(C(=O)c4ccsc4)CCO[C@@H]3C2)no1`, the cytotoxicity at 10 µM is reported as -131%.
Work on `c1cnc(NC[C@@H]2CCC[C@@H]3CN(Cc4csnn4)C[C@@H]32)nc1` yielded a cytotoxicity at 10 µM of -126%.
`c1ccc(-c2cnc3n2CCNC32CCNCC2)cc1` gave a cytotoxicity at 10 µM of -2.2%.
For `Cc1ccc(NCc2cncc3c2CCN(Cc2ccccn2)C3)nn1`, the cytotoxicity at 10 µM was -6.4%.
